Reference: ChEMBL document CHEMBL2010694, “Indolyl and dihydroindolyl N-glycinamides as potent and in vivo active NPY5 antagonists” (Bioorg Med Chem Lett, 2012)
Active and inactive are the calls of the source. The rule behind the calls is not given here.

Assays:
[1] = target: T1, Neuropeptide Y receptor type 5 (Homo sapiens, UniProt Q15761); assay: Displacement of [125I]peptide YY from human NPY5 receptor
T1 sequence (Q15761 whole entry): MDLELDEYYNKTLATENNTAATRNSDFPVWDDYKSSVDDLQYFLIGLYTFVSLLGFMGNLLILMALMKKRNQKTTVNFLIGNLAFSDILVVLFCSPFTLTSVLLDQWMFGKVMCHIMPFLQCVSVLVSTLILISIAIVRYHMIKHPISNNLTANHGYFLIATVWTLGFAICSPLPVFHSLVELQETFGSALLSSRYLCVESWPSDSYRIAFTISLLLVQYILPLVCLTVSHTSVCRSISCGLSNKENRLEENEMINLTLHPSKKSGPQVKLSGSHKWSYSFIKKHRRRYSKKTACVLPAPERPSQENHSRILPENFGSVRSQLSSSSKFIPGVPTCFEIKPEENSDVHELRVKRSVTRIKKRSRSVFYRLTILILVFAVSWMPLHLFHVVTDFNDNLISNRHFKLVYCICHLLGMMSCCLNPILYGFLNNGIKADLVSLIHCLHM

[2] = system: Liver microsomes; assay: Intrinsic clearance in human liver microsomes at 1 uM by LC/MS analysis; assay type: ADME, Microsome
How it was run: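 Compound incubated with human or rat liver microsomes; reaction quenched with acetonitrile, centrifuged, and remaining drug in supernatant measured by LC/MS to estimate T1/2, from which intrinsic clearance was derived.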

[3] = system: Brain; assay: Drug uptake in Sprague-Dawley rat brain at 10 mg/kg, po by LC-MS/MS analysis; assay type: ADME, organism-based; parameters: dose 10 mg/kg, route oral; settings: in vivo, read-out: Drug uptake
How it was run: (§1)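 Male Sprague-Dawley rats (300–350 g), femoral artery cannulated; single 10 mg/kg oral dose in an appropriate vehicle, N = 3. Blood taken predose, 1, 2 and 4 h; brains then collected and stored at -80 °C. Equal portions of plasma or homogenized brain from the three rats pooled per time point, protein precipitated, quantified by LC/MS/MS.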

[4] = system: Plasma; assay: Plasma concentration in Sprague-Dawley rat at 10 mg/kg, po by LC-MS/MS analysis; assay type: ADME, organism-based; parameters: dose 10 mg/kg, route oral; settings: in vivo; how it was run: as §1
[5] = system: MDR; assay: Apparent permeability from basolateral to apical side in MDCK cells expressing MDR; assay type: ADME, cell-based, Canis lupus familiaris; settings: dog, MDCK-MDR1
How it was run: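 Bidirectional permeability (A–B and B–A) across a Pgp-overexpressing mdr-MDCK cell monolayer; efflux ratio derived from the two Papp values, given in 10^-6 cm/s.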

[6] = system: MDR; assay: Efflux ratio of permeability from basolateral to apical side over apical to basolateral side in MDCK cells expressing MDR; assay type: ADME, cell-based, Canis lupus familiaris; settings: dog, MDCK-MDR1
How it was run: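 Bidirectional permeability measured across a Pgp-overexpressing mdr-MDCK cell monolayer, apical-to-basolateral and basolateral-to-apical. Apparent permeability (Papp, 10^-6 cm/s) was determined in each direction, and the efflux ratio was taken as Papp B–A over Papp A–B.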

[7] = Drug uptake in Sprague-Dawley rat brain at 10 mg/kg, po after 1 hr by LC-MS/MS analysis; assay type: ADME, organism-based; parameters: dose 10 mg/kg, route oral; settings: read-out: Drug uptake; how it was run: as §1
[8] = Lipophilicity, log D of the compound at pH 7.4; assay type: physicochemical; settings: buffer
[9] = target: T2, Cytochrome P450 1A2 (Homo sapiens, UniProt P05177); assay: Inhibition of CYP1A2; assay type: ADME
T2 sequence (P05177 whole entry): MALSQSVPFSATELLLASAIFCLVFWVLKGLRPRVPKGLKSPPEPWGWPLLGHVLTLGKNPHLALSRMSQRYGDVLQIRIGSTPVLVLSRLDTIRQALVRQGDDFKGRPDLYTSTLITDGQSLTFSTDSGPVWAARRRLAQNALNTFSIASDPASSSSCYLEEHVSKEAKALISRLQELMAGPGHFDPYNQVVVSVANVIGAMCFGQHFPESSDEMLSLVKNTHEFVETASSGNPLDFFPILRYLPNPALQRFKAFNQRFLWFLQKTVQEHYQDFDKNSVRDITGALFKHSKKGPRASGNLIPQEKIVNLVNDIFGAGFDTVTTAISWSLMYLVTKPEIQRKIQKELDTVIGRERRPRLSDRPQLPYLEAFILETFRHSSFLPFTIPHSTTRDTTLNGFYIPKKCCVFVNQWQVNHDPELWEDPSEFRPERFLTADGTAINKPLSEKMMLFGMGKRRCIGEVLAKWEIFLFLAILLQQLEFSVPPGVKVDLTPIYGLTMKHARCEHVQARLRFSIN

[10] = target: Cytochrome P450 2C19 (Homo sapiens, UniProt P33261); assay: Inhibition of CYP2C19; assay type: ADME
[11] = Absolute oral bioavailability in Sprague-Dawley rat at 2 mg/kg after 24 hrs wash out period by HPLC analysis; assay type: ADME, organism-based; settings: in vivo
How it was run: (§2)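 Male Sprague-Dawley rats (200–250 g), jugular and carotid artery cannulated; compound dissolved in 20% beta cyclodextrin, pH adjusted with methane sulfonic acid. Serial blood sampled at 12 time points over 24 h post dose by automated sampler; plasma from centrifugation analysed by HPLC; PK parameters by non-compartmental analysis of plasma concentration–time profile.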

[12] = Clearance in Sprague-Dawley rat blood at 2 mg/kg, po and 1 mg/kg, iv after 24 hrs wash out period by HPLC analysis; assay type: ADME, organism-based; settings: whole blood; how it was run: as §2
[13] = Clearance in Sprague-Dawley rat plasma at 2 mg/kg, po and 1 mg/kg, iv after 24 hrs wash out period by HPLC analysis; assay type: ADME, organism-based; how it was run: as §2
[14] = Cmax in Sprague-Dawley rat plasma at 2 mg/kg, po and 1 mg/kg, iv after 24 hrs wash out period by HPLC analysis; assay type: ADME, organism-based; how it was run: as §2
[15] = system: Rattus norvegicus; assay: Antiobesity activity in cPP-induced feeding in Sprague-Dawley rat model assessed as reduction in food intake at 0.1 to 10 mg/kg, po measured 1 hr post cpp challenge; assay type: functional, organism-based
How it was run: (§3)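 Rats pretreated orally at 0.1, 1 or 10 mg/kg (vehicle 20% cyclodextrin) 1 h before intracerebroventricular infusion of Y5-selective peptide agonist cPP, 0.6 nmol in normal saline; food intake recorded, n = 7–14 per group.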

[16] = system: Rattus norvegicus; assay: Antiobesity activity in po dosed cPP-induced feeding Sprague-Dawley rat model assessed as reduction in food intake measured 1 hr post cpp challenge; assay type: functional; how it was run: as §3
[17] = Drug uptake in cPP-induced feeding Sprague-Dawley rat model brain at 0.1 mg/kg, po after 1 hr; assay type: ADME, organism-based; parameters: dose 0.1 mg/kg, route oral; settings: read-out: Drug uptake
How it was run: (§4)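 Satellite animals from the cPP feeding study dosed orally at 0.1, 1 or 10 mg/kg; plasma (ng/mL) and brain (ng/g) levels measured 1 h after dosing.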

[18] = Drug uptake in cPP-induced feeding Sprague-Dawley rat model brain at 1 mg/kg, po after 1 hr; assay type: ADME, organism-based; parameters: dose 1 mg/kg, route oral; settings: read-out: Drug uptake; how it was run: as §4
[19] = Plasma concentration in cPP-induced feeding Sprague-Dawley rat model at 0.1 mg/kg, po after 1 hr; assay type: ADME, organism-based; parameters: dose 0.1 mg/kg, route oral; how it was run: as §4
[20] = Plasma concentration in cPP-induced feeding Sprague-Dawley rat model at 10 mg/kg, po after 1 hr; assay type: ADME, organism-based; parameters: dose 10 mg/kg, route oral; how it was run: as §4

Cytochrome P450 2C19, sequence (P33261 whole entry): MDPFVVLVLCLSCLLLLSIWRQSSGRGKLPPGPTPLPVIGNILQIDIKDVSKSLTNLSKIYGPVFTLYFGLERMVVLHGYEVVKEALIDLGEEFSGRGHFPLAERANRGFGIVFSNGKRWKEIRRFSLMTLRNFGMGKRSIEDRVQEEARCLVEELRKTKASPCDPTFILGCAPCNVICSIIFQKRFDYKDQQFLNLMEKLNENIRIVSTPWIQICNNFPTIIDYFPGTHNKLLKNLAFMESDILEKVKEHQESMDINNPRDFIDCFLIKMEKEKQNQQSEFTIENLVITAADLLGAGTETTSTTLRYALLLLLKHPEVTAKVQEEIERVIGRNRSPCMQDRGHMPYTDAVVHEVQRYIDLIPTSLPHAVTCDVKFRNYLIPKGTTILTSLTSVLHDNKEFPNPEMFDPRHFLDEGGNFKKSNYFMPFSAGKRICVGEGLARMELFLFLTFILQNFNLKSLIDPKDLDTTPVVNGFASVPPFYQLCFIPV

**Q.** With `CC(C)S(=O)(=O)NC[C@H]1CC[C@H](NC(=O)CN2CCc3cc(Cl)ccc32)CC1` as the compound, how does the Ki [1] read?
**A.** 0.0005 µM

**Q.** What about the CLH [2] of the same compound?
**A.** 3.6 L/min

**Q.** And the concentration [3]?
**A.** 304 nM

**Q.** And the concentration [4]?
**A.** 5610 nM

**Q.** What about the Papp B→A [5] of the same compound?
**A.** 60.1 ×10⁻⁶ cm/s

**Q.** And the efflux ratio [6]?
**A.** 26

**Q.** What about the concentration at 1 h [7] of the same compound?
**A.** 295 nM

**Q.** What about the logD [8] of the same compound?
**A.** 3

**Q.** And the IC50 [9]?
**A.** > 40 µM

**Q.** What about the IC50 [10] of the same compound?
**A.** > 40 µM

**Q.** And the bioavailability [11]?
**A.** 100%

**Q.** What about the clearance [12] of the same compound?
**A.** 23.3 mL/min/kg

**Q.** What about the clearance [13] of the same compound?
**A.** 25 mL/min/kg

**Q.** And the Cmax [14]?
**A.** 700 ng/mL

**Q.** What about the Activity [15] of the same compound?
**A.** Active

**Q.** What about the Activity [16] of the same compound?
**A.** Dose-dependent effect

**Q.** What about the minimal effective dose ([16]; read-out: MED) of the same compound?
**A.** < 0.1 mg/kg

**Q.** What about the concentration at 1 h [17] of the same compound?
**A.** 11 ng/g

**Q.** What about the concentration at 1 h [18] of the same compound?
**A.** 104 ng/g

**Q.** What about the concentration at 1 h [19] of the same compound?
**A.** 76 ng/mL

**Q.** What about the concentration at 1 h [20] of the same compound?
**A.** 1700 ng/mL
